The subject of assay [1] is SARS-CoV-2. The assay can be described thus: Antiviral activity against SARS-CoV-2 assessed as inhibition of viral infection in 293T/ACE2 cells preincubated for 30 min followed by cells addition for 12 hrs and complete medium replacement and measured after 48 hrs by luciferase assay. Format: functional, organism-based. Particulars: Severe acute respiratory syndrome coronavirus 2, 293T/ACE2. The method in brief:
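ACE2-293T cells (10^4/well) were plated 12 h before infection. Pseudovirus was mixed with peptides serially diluted in FBS-free DMEM for 30 min at 37 °C and added to the cells. After 12 h the medium was replaced with complete medium and cells were incubated 48 h more. Luciferase activity was read.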

Assay [2] deals with SARS-CoV-2. The assay can be described thus: Antiviral activity against SARS-CoV-2 assessed as inhibition of viral infection in Caco-2 cells preincubated for 30 min followed by cells addition for 12 hrs and complete medium replacement and measured after 48 hrs by luciferase assay. Format: functional, organism-based. As to conditions: Severe acute respiratory syndrome coronavirus 2, Caco-2.

The text below walks through data of ChEMBL document CHEMBL5038580 (J Med Chem, 2022).

Residues, ends and D or L forms follow the SMILES beside them.

On to `CC[C@H](C)[C@H](NC(C)=O)C(=O)N[C@@H](CCC(=O)O)C(=O)N[C@@H](CCC(=O)O)C(=O)N[C@H](C(=O)N[C@H](C(=O)N[C@@H](CCCCN)C(=O)N[C@@H](CCCCN)C(=O)N[C@H](C(=O)N[C@@H](Cc1c[nH]cn1)C(=O)N[C@@H](Cc1c[nH]cn1)C(=O)N[C@H](C(=O)N[C@@H](CCC(=O)O)C(=O)N[C@@H](CCCNC(=N)N)C(=O)N[C@@H](C)C(=O)N[C@H](C(=O)N[C@@H](CCC(=O)O)C(=O)N[C@@H](C)C(=O)N[C@@H](CCC(N)=O)C(=O)N[C@@H](CCC(N)=O)C(=O)N[C@@H](CCCCN)C(=O)N[C@@H](CC(C)C)C(=O)N[C@@H](CC(C)C)C(=O)N[C@@H](CCC(N)=O)C(=O)N[C@@H](CC(C)C)C(=O)N[C@H](C(=O)N[C@H](C(=O)N[C@@H](Cc1c[nH]c2ccccc12)C(=O)NCC(=O)N[C@H](C(=O)N[C@@H](CCCCN)C(=O)N[C@@H](CCC(N)=O)C(=O)N[C@@H](CC(C)C)C(=O)N[C@@H](CCC(N)=O)C(=O)N[C@@H](C)C(=O)N[C@@H](CCCNC(=N)N)C(=O)N[C@H](C(=O)N[C@@H](CC(C)C)C(N)=O)[C@@H](C)CC)[C@@H](C)CC)C(C)C)[C@@H](C)O)[C@@H](C)CC)[C@@H](C)CC)[C@@H](C)CC)C(C)C)[C@@H](C)CC` (Ac-IEEIVKKIHHIERAIEAQQKLLQLTVWGIKQLQARIL-NH2), for which the IC50 in assay [1] and in assay [2] was greater than 20 µM each time.
